Assay type in all cases: cell-based
Test [1] concerns the target T1, Glutamate NMDA receptor; Grin1/Grin2b (Rattus norvegicus) (UniProt P35439+Q00960). In words: Positive allosteric modulation of recombinant rat GluN1alpha/GluN2B receptor expressed in HEK293 cells assessed as potentiation of glutamate-induced current response at 0.3 to 300 uM at holding potential -60mV by whole cell voltage clamp method relative to control. The essentials:
(§1)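 HEK293 cells transfected with GluN1-1a, the GluN2 subunit and GFP. Whole-cell voltage clamp at -60 mV, series resistance <10 MΩ, 80-90% compensation, room temperature (21–25 °C). Compound is co-applied with 1 µM glutamate by multibarrel fast perfusion (exchange ~10 ms). DMSO is held at 1% in all test and control solutions. Readout is % potentiation of the glutamate-evoked current.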

Test [2] has as its target Glutamate NMDA receptor; Grin1/Grin2b (Rattus norvegicus, UniProt P35439+Q00960). Kind of test: Positive allosteric modulation of recombinant rat GluN1alpha/GluN2B receptor expressed in HEK293 cells assessed as potentiation of glutamate-induced current response at holding potential -60mV by whole cell voltage clamp method. The essentials: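 HEK293 cells transfected with GluN1-1a, GluN2A, 2B, 2C or 2D and GFP cDNA. Whole-cell voltage clamp at -60 mV, 21–25 °C, series resistance <10 MΩ compensated 80–90%. Compound co-applied with 1 µM glutamate by fast multibarrel perfusion. DMSO 1% in all solutions. At least four cells per point.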

The target of test [3] is T1, Glutamate NMDA receptor; Grin1/Grin2b (Rattus norvegicus). Kind of test: Positive allosteric modulation of recombinant rat GluN1alpha/GluN2B receptor expressed in HEK293 cells assessed as potentiation of glutamate-induced current response at 1 to 100 uM at holding potential -60mV by whole cell voltage clamp method relative to control. An outline of the steps:
as §1

Test [4] has the same target. Kind of test: Positive allosteric modulation of recombinant rat GluN1alpha/GluN2B receptor expressed in HEK293 cells assessed as potentiation of glutamate-induced current response at 100 uM at holding potential -60mV by whole cell voltage clamp method relative to control. The essentials: as §1
For test [5] the target is unchanged. In words: Positive allosteric modulation of recombinant rat GluN1alpha/GluN2B receptor expressed in HEK293 cells assessed as potentiation of glutamate-induced current response at 1 to 300 uM at holding potential -60mV by whole cell voltage clamp method relative to control.
Test [6] addresses Glutamate NMDA receptor; Grin1/Grin2a (Rattus norvegicus) (UniProt P35439+Q00959). In words: Positive allosteric modulation of recombinant rat GluN1alpha/GluN2A receptor expressed in HEK293 cells assessed as potentiation of glutamate-induced current response at 100 uM at holding potential -60mV by whole cell voltage clamp method relative to control. The essentials:
as §1

The target of test [7] is Glutamate NMDA receptor; Grin1/Grin2c (Rattus norvegicus) (UniProt P35439+Q00961). Kind of test: Positive allosteric modulation of recombinant rat GluN1alpha/GluN2C receptor expressed in HEK293 cells assessed as potentiation of glutamate-induced current response at 100 uM at holding potential -60mV by whole cell voltage clamp method relative to control. An outline of the steps: as §1

In test [8] the target is Ionotropic glutamate receptor NMDA 1/2D (Rattus norvegicus) (UniProt P35439+Q62645). Kind of test: Positive allosteric modulation of recombinant rat GluN1alpha/GluN2D receptor expressed in HEK293 cells assessed as potentiation of glutamate-induced current response at 100 uM at holding potential -60mV by whole cell voltage clamp method relative to control. The essentials:
as §1

Turning to `C[C@@]12CCC[C@H]1[C@@H]1CC=C3C[C@@H](OC(=O)CCC(=O)O)CC[C@]3(C)[C@H]1CC2`, the Emax in test [1] was determined as 452%. Also, in test [2], the EC50 stood at 7.4 µM.

On to `CC(=O)[C@H]1CC[C@H]2[C@@H]3CC=C4C[C@@H](OC(=O)CCCCCC(=O)O)CC[C@]4(C)[C@H]3CC[C@]12C`, for which the Emax in test [3] worked out at 191%. Besides, in test [2], the EC50 was found to be 18 µM. The Activity in test [4] stood at 458%.

Consider `C[C@]12CC[C@H](OC(=O)CCCCCC(=O)O)CC1=CC[C@@H]1[C@@H]2CC[C@]2(C)C(=O)CC[C@@H]12`, for which, in test [3], the Emax is 187%. Moreover, the EC50 in test [2] was 82.4 µM.

`C[C@@]12CCC[C@H]1[C@@H]1CC=C3C[C@@H](OC(=O)CCCCC(=O)O)CC[C@]3(C)[C@H]1CC2`: the Emax in test [1] was 191%. In test [2], the EC50 turned out to be 2.8 µM.

On to `CC[C@H]1CC[C@H]2[C@@H]3CC=C4C[C@@H](OC(=O)CCCCC(=O)O)CC[C@]4(C)[C@H]3CC[C@]12C`, for which, in test [1], the Emax was 60%. Besides, in test [2], the EC50 came to 17.2 µM.

Regarding `C[C@]12CC[C@H](OC(=O)CCCCC(=O)O)CC1=CC[C@@H]1[C@@H]2CC[C@]2(C)C(=O)CC[C@@H]12`, the Emax in test [5] is 180%. Moreover, the EC50 in test [2] is 109 µM.

For the compound `C[C@]12CC[C@H](OC(=O)CCCCCCCCC(=O)O)CC1=CC[C@@H]1[C@@H]2CC[C@]2(C)C(=O)CC[C@@H]12`, in test [3], the Emax amounted to 165%. The EC50 in test [2] worked out at 16.1 µM.

On to `CC[C@H]1CC[C@H]2[C@@H]3CC=C4C[C@@H](OC(=O)CC(=O)O)CC[C@]4(C)[C@H]3CC[C@]12C`, for which, in test [1], the Emax turned out to be 71%. Moreover, the EC50 in test [2] turned out to be 10.7 µM.

On to `C[C@]12CC[C@H](OC(=O)CCCCCCC(=O)O)CC1=CC[C@@H]1[C@@H]2CC[C@]2(C)C(=O)CC[C@@H]12`, for which the Emax in test [3] is 189%. The concentration for a half-maximal effect (EC50) in test [2] turned out to be 49.1 µM.

Turning to `CC(=O)[C@H]1CC[C@H]2[C@@H]3CC=C4C[C@@H](OS(=O)(=O)O)CC[C@]4(C)[C@H]3CC[C@]12C.c1ccncc1`, in test [3], the Emax was 116%. The Activity is 78% in test [4], 107% in test [6], -47% in test [7] and -48% in test [8].

For `CC[C@H]1CC[C@H]2[C@@H]3CC=C4C[C@@H](OC(=O)CCCC(=O)O)CC[C@]4(C)[C@H]3CC[C@]12C`, the maximum response (Emax) in test [1] was 209%. The EC50 in test [2] turned out to be 9.9 µM.

For the compound `CC(=O)[C@H]1CC[C@H]2[C@@H]3CC=C4C[C@@H](OC(=O)C(=O)O)CC[C@]4(C)[C@H]3CC[C@]12C`, in test [3], the Emax worked out at 93%. For the same compound, the EC50 in test [2] worked out at 48.6 µM.

Regarding `CC(=O)[C@H]1CC[C@H]2[C@@H]3CC=C4C[C@@H](OC(=O)CCCC(=O)O)CC[C@]4(C)[C@H]3CC[C@]12C`, the Emax in test [3] amounted to 183%. Further, in test [2], the EC50 is 19 µM. The Activity in test [4] came to 460%.

For the compound `CC[C@H]1CC[C@H]2[C@@H]3CC=C4C[C@@H](OC(=O)CCC(=O)O)CC[C@]4(C)[C@H]3CC[C@]12C`, in test [1], the Emax amounted to 133%. For the same compound, the EC50 in test [2] was 9.9 µM.

`CC(=O)[C@H]1CC[C@H]2[C@@H]3CC=C4C[C@@H](OC(=O)CCCCCCC(=O)O)CC[C@]4(C)[C@H]3CC[C@]12C`: the Emax in test [3] was 156%. Besides, the EC50 in test [2] was 19.3 µM.

Turning to `C[C@]12CC[C@H](OC(=O)CCCCCCCC(=O)O)CC1=CC[C@@H]1[C@@H]2CC[C@]2(C)C(=O)CC[C@@H]12`, the Emax in test [3] was 226%. Also, the EC50 in test [2] is 38.2 µM.

As for `CC(=O)[C@H]1CC[C@H]2[C@@H]3CC=C4C[C@@H](OC(=O)CCC(=O)O)CC[C@]4(C)[C@H]3CC[C@]12C` [PREGNENOLONE SUCCINATE], the Emax in test [3] is 177%. Besides, the EC50 in test [2] amounted to 27.6 µM. Further, the Activity in test [4] was 267%.

Regarding `CC[C@H]1CC[C@H]2[C@@H]3CC=C4C[C@@H](OC(=O)CCCCCC(=O)O)CC[C@]4(C)[C@H]3CC[C@]12C`, the Emax in test [1] came to 48%. Further, the EC50 in test [2] is 26.2 µM.

In the case of `CC(=O)[C@H]1CC[C@H]2[C@@H]3CC=C4C[C@@H](OC(=O)CC(=O)O)CC[C@]4(C)[C@H]3CC[C@]12C`, in test [3], the maximal response (Emax) worked out at 108%. In addition, in test [2], the EC50 worked out at 39.8 µM.

Regarding `C[C@@]12CCC[C@H]1[C@@H]1CC=C3C[C@@H](OC(=O)CCCCCC(=O)O)CC[C@]3(C)[C@H]1CC2`, the Emax in test [1] stood at 109%. The EC50 in test [2] was found to be 1.8 µM.

As for `C[C@@]12CCC[C@H]1[C@@H]1CC=C3C[C@@H](OC(=O)CC(=O)O)CC[C@]3(C)[C@H]1CC2`, the Emax in test [1] is 236%. Further, the EC50 in test [2] turned out to be 4.7 µM.

As for `C[C@@]12CCC[C@H]1[C@@H]1CC=C3C[C@@H](OC(=O)CCCC(=O)O)CC[C@]3(C)[C@H]1CC2`, in test [1], the Emax was found to be 348%. In addition, the EC50 in test [2] was determined as 5.2 µM.

Consider `C[C@]12CC[C@H](OC(=O)CCCC(=O)O)CC1=CC[C@@H]1[C@@H]2CC[C@]2(C)C(=O)CC[C@@H]12`, for which the Emax in test [5] came out at 154%. For the same compound, the EC50 in test [2] is 151 µM.
